# ChEMBL document CHEMBL2384906, “Biological activity, design, synthesis and structure activity relationship of some novel derivatives of curcumin containing sulfonamides” (Eur J Med Chem, 2013)
# Active and inactive are the calls of the source. No cut-off for these calls is given here.
# How the values were obtained:
# Mus musculus = assay: Antiinflammatory activity in mouse assessed as inhibition of carrageenan-induced increase in paw volume at 200 mg/kg administered 1 hr prior to carrageenan challenge measured after 3 hrs relative to control; type: functional
# Procedure, shortened: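 Mice were fasted 2 h and placed in groups of five. Controls received saline i.p. Phenylbutazone was given at 100 mg/kg i.p., curcumin at 200 mg/kg i.p., and derivatives at 200 mg/kg. After 1 h, 0.1 mL of 1% carrageenan in saline was injected subplantar into the right hind paw. Paw volume was followed by plethysmometer for 3 h, and % inhibition was calculated as (Vc − Vt)/Vc × 100.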
# HCT-116 = assay: Cytotoxicity against human HCT116 cells after 24 hrs by MTT assay; type: functional, cell-based
# Procedure, shortened: (§1)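 The MTT assay seeded 5 × 10⁴ cells per well and grew them 24 h in RPMI 1640 with compound at 2.5–200 µM. Medium without cells was the blank and adriamycin the positive control. MTT was added for 4 h at 37 °C, formazan was solubilised, and absorbance was read at 570 nm. IC50 is the concentration that cuts viability 50% against untreated cells.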
# QG-56 = assay: Cytotoxicity against human QG56 cells after 24 hrs by MTT assay; type: functional, cell-based; procedure, shortened: as §1
# HeLa = assay: Cytotoxicity against human HeLa cells after 24 hrs by MTT assay; type: functional, cell-based; procedure, shortened: as §1
# HepG2 = assay: Cytotoxicity against human HepG2 cells after 24 hrs by MTT assay; type: functional, cell-based; procedure, shortened: as §1
# Trichoderma viride [1] = assay: Antifungal activity against Trichoderma viride MTCC 1107 after 48 hrs; type: functional; conditions: MTCC 1107, 48 h
# Trichoderma viride [2] = assay: Antifungal activity against Trichoderma viride MTCC 1107 assessed as zone of inhibition at 20 uM after 48 hrs by disc diffusion method; type: functional
# Procedure, shortened: (§2)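 Spores from 4-day potato dextrose agar cultures, suspended in sterile water at 1.5 × 10⁵ CFU/mL. 0.2 mL was spread on potato dextrose agar. 5 mm filter-paper discs soaked with test compound were laid on the lawn. Incubation was 48 h at 28 °C, then the inhibition zone was measured in mm. Fluconazole was the positive control and acetone the negative control.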
# Trichoderma viride [3] = assay: Antifungal activity against Trichoderma viride MTCC 1107 assessed as zone of inhibition at 40 uM after 48 hrs by disc diffusion method; type: functional; conditions: MTCC 1107, 48 h, read-out: IZ; procedure, shortened: as §2
# Trichoderma viride [4] = assay: Antifungal activity against Trichoderma viride MTCC 1107 assessed as zone of inhibition at 80 uM after 48 hrs by disc diffusion method; type: functional; conditions: MTCC 1107, 48 h, read-out: IZ; procedure, shortened: as §2
# Curvularia lunata [5] = assay: Antifungal activity against Curvularia lunata MTCC 581 after 48 hrs; type: functional; conditions: MTCC 581, 48 h
# Curvularia lunata [6] = assay: Antifungal activity against Curvularia lunata MTCC 581 assessed as zone of inhibition at 20 uM after 48 hrs by disc diffusion method; type: functional; procedure, shortened: as §2
# Curvularia lunata [7] = assay: Antifungal activity against Curvularia lunata MTCC 581 assessed as zone of inhibition at 40 uM after 48 hrs by disc diffusion method; type: functional; conditions: MTCC 581, 48 h, read-out: IZ; procedure, shortened: as §2
# Aspergillus flavus [8] = assay: Antifungal activity against Aspergillus flavus MTCC 1021 after 48 hrs; type: functional
# Curvularia lunata [9] = assay: Antifungal activity against Curvularia lunata MTCC 581 assessed as zone of inhibition at 80 uM after 48 hrs by disc diffusion method; type: functional; conditions: MTCC 581, 48 h, read-out: IZ; procedure, shortened: as §2
# Aspergillus flavus [10] = assay: Antifungal activity against Aspergillus flavus MTCC 1021 assessed as zone of inhibition at 80 uM after 48 hrs by disc diffusion method; type: functional; procedure, shortened: as §2
# Aspergillus niger [11] = assay: Antifungal activity against Aspergillus niger MTCC 1108 after 48 hrs; type: functional
# Aspergillus niger [12] = assay: Antifungal activity against Aspergillus niger MTCC 1108 assessed as zone of inhibition at 80 uM after 48 hrs by disc diffusion method; type: functional; procedure, shortened: as §2
# Escherichia coli [13] = assay: Antimicrobial activity against Escherichia coli ATCC 35218 after 24 hrs by broth micro serial dilution method; type: functional; conditions: ATCC 35218, 24 h
# Procedure, shortened: (§3)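 This was broth microdilution in autoclaved Mueller-Hinton broth. 150 µL of compound per well was serially diluted […], and 50 µL of test organism was added. Plates were incubated 24 h at 37 °C and optical density was read.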
# Escherichia coli [14] = assay: Antimicrobial activity against Escherichia coli ATCC 35218 assessed as diameter of inhibition zone at 20 uM after 24 hrs by Kirby -Baur disc diffusion method; type: functional
# Procedure, shortened: (§4)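 Kirby-Bauer disc diffusion was used. Acetone stocks (160 µM) were serially doubled down to 80, 40 and 20 µM. 4 µL of each went onto 5 mm sterile paper discs, which were dried 30 min at 50 °C. Inoculum was 1.5 × 10⁸ CFU/mL diluted to 3 × 10² CFU/mL, and 50 µL was spread on Mueller-Hinton agar. After 24 h at 37 °C the inhibition-zone diameter was measured. Ciprofloxacin served as positive control.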
# Escherichia coli [15] = assay: Antimicrobial activity against Escherichia coli ATCC 35218 assessed as diameter of inhibition zone at 40 uM after 24 hrs by Kirby -Baur disc diffusion method; type: functional; procedure, shortened: as §4
# Escherichia coli [16] = assay: Antimicrobial activity against Escherichia coli ATCC 35218 assessed as diameter of inhibition zone at 80 uM after 24 hrs by Kirby -Baur disc diffusion method; type: functional; conditions: ATCC 35218, 24 h, read-out: DIZ; procedure, shortened: as §4
# Pseudomonas aeruginosa [17] = assay: Antimicrobial activity against Pseudomonas aeruginosa ATCC 15499 after 24 hrs by broth micro serial dilution method; type: functional; conditions: ATCC 15499, 24 h; procedure, shortened: as §3
# Pseudomonas aeruginosa [18] = assay: Antimicrobial activity against Pseudomonas aeruginosa ATCC 15499 assessed as diameter of inhibition zone at 20 uM after 24 hrs by Kirby -Baur disc diffusion method; type: functional; procedure, shortened: as §4
# Pseudomonas aeruginosa [19] = assay: Antimicrobial activity against Pseudomonas aeruginosa ATCC 15499 assessed as diameter of inhibition zone at 40 uM after 24 hrs by Kirby -Baur disc diffusion method; type: functional; conditions: ATCC 15499, 24 h, read-out: DIZ; procedure, shortened: as §4
# Pseudomonas aeruginosa [20] = assay: Antimicrobial activity against Pseudomonas aeruginosa ATCC 15499 assessed as diameter of inhibition zone at 80 uM after 24 hrs by Kirby -Baur disc diffusion method; type: functional; procedure, shortened: as §4
# Salmonella typhi [21] = assay: Antimicrobial activity against Salmonella typhi ATCC 23564 after 24 hrs by broth micro serial dilution method; type: functional, Salmonella enterica subsp. enterica serovar Typhi; conditions: Salmonella enterica, ATCC 23564, 24 h
# Salmonella typhi [22] = assay: Antimicrobial activity against Salmonella typhi ATCC 23564 assessed as diameter of inhibition zone at 20 uM after 24 hrs by Kirby -Baur disc diffusion method; type: functional; conditions: Salmonella enterica subsp. enterica serovar Typhi
# Salmonella typhi [23] = assay: Antimicrobial activity against Salmonella typhi ATCC 23564 assessed as diameter of inhibition zone at 40 uM after 24 hrs by Kirby -Baur disc diffusion method; type: functional, Salmonella enterica subsp. enterica serovar Typhi; conditions: for zone of inhibition at 40 µM: Salmonella enterica, ATCC 23564, 24 h, read-out: DIZ
# Salmonella typhi [24] = assay: Antimicrobial activity against Salmonella typhi ATCC 23564 assessed as diameter of inhibition zone at 80 uM after 24 hrs by Kirby -Baur disc diffusion method; type: functional, Salmonella enterica subsp. enterica serovar Typhi; conditions: Salmonella enterica, ATCC 23564, 24 h; read-out: DIZ
# Bacillus cereus [25] = assay: Antimicrobial activity against Bacillus cereus MTCC 7350 after 24 hrs by broth micro serial dilution method; type: functional; procedure, shortened: as §3
# Bacillus cereus [26] = assay: Antimicrobial activity against Bacillus cereus MTCC 7350 assessed as diameter of inhibition zone at 80 uM after 24 hrs by Kirby -Baur disc diffusion method; type: functional; procedure, shortened: as §4
# Staphylococcus aureus [27] = assay: Antimicrobial activity against Staphylococcus aureus ATCC 11632 after 24 hrs by broth micro serial dilution method; type: functional; procedure, shortened: as §3
# Staphylococcus aureus [28] = assay: Antimicrobial activity against Staphylococcus aureus ATCC 11632 assessed as diameter of inhibition zone at 20 uM after 24 hrs by Kirby -Baur disc diffusion method; type: functional; procedure, shortened: as §4
# Staphylococcus aureus [29] = assay: Antimicrobial activity against Staphylococcus aureus ATCC 11632 assessed as diameter of inhibition zone at 40 uM after 24 hrs by Kirby -Baur disc diffusion method; type: functional; procedure, shortened: as §4
# Staphylococcus aureus [30] = assay: Antimicrobial activity against Staphylococcus aureus ATCC 11632 assessed as diameter of inhibition zone at 80 uM after 24 hrs by Kirby -Baur disc diffusion method; type: functional; procedure, shortened: as §4
# [31] = ATCC 35218, 24 h, read-out: DIZ
Compound,inhibition in vivo at 200 mg/kg (Mus musculus),IC50 (HCT-116),IC50 (QG-56),IC50 (HeLa),IC50 (HepG2),MIC (Trichoderma viride [1]),zone of inhibition at 40 µM (Trichoderma viride [3]),zone of inhibition at 80 µM (Trichoderma viride [4]),MIC (Curvularia lunata [5]),zone of inhibition at 40 µM (Curvularia lunata [7]),zone of inhibition at 80 µM (Curvularia lunata [9]),inhibition zone (IZ) (Aspergillus flavus [10]),inhibition zone (IZ) (Aspergillus niger [12]),MIC (Escherichia coli [13]),zone of inhibition at 80 µM (Escherichia coli [16]),MIC (Pseudomonas aeruginosa [17]),MIC (Salmonella typhi [21]),diameter of the inhibition zone (DIZ) (Salmonella typhi [22]),zone of inhibition at 80 µM (Salmonella typhi [24]),MIC (Bacillus cereus [25]),also measured
COc1ccc(NS(=O)(=O)c2ccc(/N=N/c3c(/C=C/c4ccc(O)c(OC)c4)noc3/C=C/c3ccc(O)c(OC)c3)cc2)nn1,48.3%,Not Active,Not Active,Not Active,Not Active,> 80 µM,9 mm,11 mm,> 80 µM,9 mm,11 mm,inactive,inactive,> 80 µM,11 mm,80 µM,80 µM,inactive,14 mm,inactive,"inhibition zone (IZ) (Trichoderma viride [2]): inactive; inhibition zone (IZ) (Curvularia lunata [6]): inactive; MIC (Aspergillus flavus [8]; MTCC 1021, 48 h): > 80 µM; MIC (Aspergillus niger [11]; MTCC 1108, 48 h): > 80 µM; diameter of the inhibition zone (DIZ) (Escherichia coli [14]): inactive; diameter of the inhibition zone (DIZ) (Escherichia coli [15]): inactive; diameter of the inhibition zone (DIZ) (Pseudomonas aeruginosa [18]): inactive; zone of inhibition at 40 µM (Pseudomonas aeruginosa [19]): 9 mm; zone of inhibition at 80 µM (Pseudomonas aeruginosa [20]; ATCC 15499, 24 h, read-out: DIZ): 13 mm; zone of inhibition at 40 µM (Salmonella typhi [23]): 9 mm; diameter of the inhibition zone (DIZ) (Bacillus cereus [26]): inactive; MIC (Staphylococcus aureus [27]; ATCC 11632, 24 h): > 80 µM; diameter of the inhibition zone (DIZ) (Staphylococcus aureus [28]): inactive; diameter of the inhibition zone (DIZ) (Staphylococcus aureus [29]): inactive; zone of inhibition at 80 µM (Staphylococcus aureus [30]; ATCC 11632, 24 h, read-out: DIZ): 10 mm"
COc1cc(/C=C/c2nn(-c3ccccc3)c(/C=C/c3ccc(O)c(OC)c3)c2/N=N/c2ccc(S(=O)(=O)Nc3ccccn3)cc2)ccc1O,20.9%,Not Active,100 µM,50 µM,Not Active,40 µM,13 mm,17 mm,40 µM,13 mm,17 mm,inactive,inactive,> 80 µM,10 mm,> 80 µM,> 80 µM,inactive,9 mm,inactive,"zone of inhibition at 20 µM (Trichoderma viride [2]; MTCC 1107, 48 h, read-out: IZ): 10 mm; zone of inhibition at 20 µM (Curvularia lunata [6]; MTCC 581, 48 h, read-out: IZ): 10 mm; MIC (Aspergillus flavus [8]): inactive; MIC (Aspergillus niger [11]): inactive; zone of inhibition at 20 µM (Escherichia coli [14]; [31]): 7 mm; zone of inhibition at 40 µM (Escherichia coli [15]; [31]): 9 mm; diameter of the inhibition zone (DIZ) (Pseudomonas aeruginosa [20]): inactive; diameter of the inhibition zone (DIZ) (Salmonella typhi [23]; Salmonella enterica subsp. enterica serovar Typhi): inactive; diameter of the inhibition zone (DIZ) (Bacillus cereus [26]): inactive; MIC (Staphylococcus aureus [27]): inactive; diameter of the inhibition zone (DIZ) (Staphylococcus aureus [30]): inactive"
COc1cc(/C=C/c2noc(/C=C/c3ccc(O)c(OC)c3)c2/N=N/c2ccc(S(=O)(=O)Nc3ccccn3)cc2)ccc1O,27.4%,Not Active,Not Active,Not Active,Not Active,80 µM,10 mm,12 mm,> 80 µM,10 mm,12 mm,inactive,inactive,> 80 µM,10 mm,> 80 µM,80 µM,inactive,15 mm,inactive,"inhibition zone (IZ) (Trichoderma viride [2]): inactive; inhibition zone (IZ) (Curvularia lunata [6]): inactive; MIC (Aspergillus flavus [8]; MTCC 1021, 48 h): > 80 µM; MIC (Aspergillus niger [11]): inactive; diameter of the inhibition zone (DIZ) (Escherichia coli [14]): inactive; diameter of the inhibition zone (DIZ) (Escherichia coli [15]): inactive; diameter of the inhibition zone (DIZ) (Pseudomonas aeruginosa [20]): inactive; zone of inhibition at 40 µM (Salmonella typhi [23]): 9 mm; diameter of the inhibition zone (DIZ) (Bacillus cereus [26]): inactive; MIC (Staphylococcus aureus [27]): inactive; diameter of the inhibition zone (DIZ) (Staphylococcus aureus [30]): inactive"
